Data taken from ChEMBL document CHEMBL3120102, “Structure-based design, synthesis and biological evaluation of novel anthra[1,2-d]imidazole-6,11-dione homologues as potential antitumor agents” (2013).

Legend:
Format in all cases: functional
[1] = Cytotoxicity against human Hs578T cells assessed as cell growth at 10 uM after 48 hrs by SRB assay; settings: Hs-578T, read-out: Activity
[2] = test system: HT-29; experiment: Cytotoxicity against human HT-29 cells assessed as cell growth at 10 uM after 48 hrs by SRB assay; settings: HT-29, 48 h, read-out: Activity
[3] = test system: HCT-116; experiment: Cytotoxicity against human HCT116 cells assessed as growth inhibition after 48 hrs by SRB assay
How it was run: (§1)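 NCI 60-cell-line five-dose screen at […]. Drug exposure was 48 h, followed by sulforhodamine B protein staining. GI50, TGI and LC50 were calculated against a time-zero control and untreated plates, with dose–response curves plotted from log10 concentration.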

[4] = test system: SF-295; experiment: Cytotoxicity against human SF295 cells assessed as growth inhibition after 48 hrs by SRB assay
How it was run: (§2)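 NCI 60-cell-line screen, five-dose stage: each cell line exposed for 48 h to five concentrations spanning five log steps; cellular protein measured by sulforhodamine B colorimetry. A time-zero cell control and plates without drug are used to derive GI50, TGI and LC50 from log-concentration dose-response curves.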

[5] = test system: UO-31; experiment: (§3) Cytotoxicity against human UO31 cells assessed as growth inhibition after 48 hrs by SRB assay
How it was run: (§4)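 NCI 60-cell-line screen, two stages. Five-dose testing at […]. Cellular protein measured by sulforhodamine B colorimetry after 48 h drug exposure. A time-zero control and drug-free plates are used to derive GI50, TGI and LC50 from dose-response curves plotted as log10 concentration per cell line.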

[6] = as §3; settings: UO-31, 48 h; how it was run: as §4
[7] = test system: ACHN; experiment: Cytotoxicity against human ACHN cells assessed as growth inhibition after 48 hrs by SRB assay; how it was run: as §1
[8] = test system: HCC 2998; experiment: Cytotoxicity against human HCC2998 cells assessed as growth inhibition after 48 hrs by SRB assay; how it was run: as §1
[9] = test system: SR; experiment: Cytotoxicity against human SR cells assessed as growth inhibition after 48 hrs by SRB assay; how it was run: as §4
[10] = test system: OVCAR-5; experiment: (§5) Cytotoxicity against human OVCAR5 cells assessed as growth inhibition after 48 hrs by SRB assay; how it was run: as §2
[11] = as §5; settings: OVCAR-5, 48 h; how it was run: as §2
[12] = test system: NCI-H226; experiment: Cytotoxicity against human NCI-H226 cells assessed as growth inhibition after 48 hrs by SRB assay; how it was run: as §2
[13] = test system: Malme-3M; experiment: Cytotoxicity against human MALME-3M cells assessed as growth inhibition after 48 hrs by SRB assay; how it was run: as §1
[14] = test system: BT-549; experiment: Cytotoxicity against human BT549 cells assessed as growth inhibition after 48 hrs by SRB assay; how it was run: as §1
[15] = test system: K562; experiment: Cytotoxicity against human K562 cells assessed as growth inhibition after 48 hrs by SRB assay; how it was run: as §1
[16] = test system: UACC-62; experiment: Cytotoxicity against human UACC62 cells assessed as growth inhibition after 48 hrs by SRB assay; how it was run: as §4
[17] = test system: NCI-H522; experiment: Cytotoxicity against human NCI-H522 cells assessed as growth inhibition after 48 hrs by SRB assay; how it was run: as §2
[18] = test system: MDA-MB-435; experiment: Cytotoxicity against human MDA-MB-435 cells assessed as growth inhibition after 48 hrs by SRB assay; how it was run: as §2
[19] = test system: SNB-19; experiment: Cytotoxicity against human SNB19 cells assessed as growth inhibition after 48 hrs by SRB assay; how it was run: as §4
[20] = test system: SK-MEL-2; experiment: Cytotoxicity against human SK-MEL-2 cells assessed as growth inhibition after 48 hrs by SRB assay; how it was run: as §2
[21] = test system: 786-0; experiment: Cytotoxicity against human 786-0 cells assessed as growth inhibition after 48 hrs by SRB assay; how it was run: as §1
[22] = test system: TK-10; experiment: Cytotoxicity against human TK10 cells assessed as growth inhibition after 48 hrs by SRB assay; how it was run: as §4
[23] = test system: MDA-MB-231; experiment: Cytotoxicity against human MDA-MB-231 cells assessed as growth inhibition after 48 hrs by SRB assay; how it was run: as §2
[24] = (§6) Cytotoxicity against human OVCAR4 cells assessed as growth inhibition after 48 hrs by SRB assay; settings: OVCAR-4, 48 h; how it was run: as §2
[25] = test system: OVCAR-4; experiment: as §6; how it was run: as §2
[26] = test system: A498; experiment: Cytotoxicity against human A498 cells assessed as growth inhibition after 48 hrs by SRB assay; how it was run: as §1
[27] = test system: HL-60(TB); experiment: Cytotoxicity against human HL-60(TB) cells assessed as growth inhibition after 48 hrs by SRB assay
How it was run: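 NCI 60-cell panel five-concentration stage (0.01, 0.1, 1, 10, 100) in HL-60(TB). Cellular protein was measured by sulforhodamine B colorimetry after 48 h of exposure. A time-zero cell control and untreated plates allowed calculation of GI50, TGI and LC50. These were read from log10 concentration dose-response curves.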

[28] = test system: MDA-MB-468; experiment: Cytotoxicity against human MDA-MB-468 cells assessed as growth inhibition after 48 hrs by SRB assay; how it was run: as §2
[29] = test system: IGROV-1; experiment: Cytotoxicity against human IGROV1 cells assessed as growth inhibition after 48 hrs by SRB assay; how it was run: as §1
[30] = read-out: LC50 (the source's name)

O=C1c2ccccc2C(=O)c2c1ccc1[nH]c(=S)[nH]c21
growth at 10 µM [1]: 104%
growth at 10 µM [2]: 104%

O=C1c2ccccc2C(=O)c2c1ccc1nc(SCCN3CCCC3)[nH]c21
growth inhibition (GI) [3]: Dose-dependent effect
GI50 ([3]; HCT-116, 48 h): 1.64 µM
LC50 ([3]; HCT-116, 48 h): 8.15 µM
TGI ([3]; HCT-116, 48 h): 3.66 µM
growth inhibition (GI) [4]: Dose-dependent effect
GI50 ([4]; SF-295, 48 h): 14.2 µM
LC50 ([4]; SF-295, 48 h): 60.9 µM
TGI ([4]; SF-295, 48 h): 29.4 µM
growth inhibition (GI) [5]: Dose-dependent effect
GI50 [6]: 2.08 µM
LC50 [6]: 44.9 µM
TGI [6]: 15.8 µM
GI50 [7]: 2.34 µM
TGI [7]: 16.5 µM
growth inhibition (GI) [7]: Dose-dependent effect
CC50 [7, 30]: 41.1 µM
growth inhibition (GI) [8]: Dose-dependent effect
GI50 ([8]; HCC 2998, 48 h): 4.91 µM
TGI ([8]; HCC 2998, 48 h): 18.5 µM
CC50 ([8]; HCC 2998, 48 h, read-out: LC50 (the source's name)): 46 µM
GI50 [9]: 1.48 µM
LC50 (50% lethal concentration) [9]: 86.3 µM
TGI [9]: 4.19 µM
growth inhibition (GI) [9]: Dose-dependent effect
growth inhibition (GI) [10]: Dose-dependent effect
GI50 [11]: 15.5 µM
LC50 [11]: 55.8 µM
TGI [11]: 29.4 µM
growth inhibition (GI) [12]: Dose-dependent effect
TGI ([12]; NCI-H226, 48 h): 36.6 µM
GI50 [13]: 14 µM
TGI [13]: 28.8 µM
growth inhibition (GI) [13]: Dose-dependent effect
CC50 [13, 30]: 59.4 µM
growth inhibition (GI) [14]: Dose-dependent effect
GI50 ([14]; BT-549, 48 h): 12.5 µM
LC50 (concentration killing 50% of cells) ([14]; BT-549, 48 h): 55.8 µM
TGI ([14]; BT-549, 48 h): 26.4 µM
growth inhibition (GI) [15]: Dose-dependent effect
GI50 ([15]; K562, 48 h): 1.7 µM
TGI ([15]; K562, 48 h): 5.2 µM
CC50 ([15]; K562, 48 h, read-out: LC50 (the source's name)): 72 µM
growth inhibition (GI) [16]: Dose-dependent effect
GI50 ([16]; UACC-62, 48 h): 15.8 µM
LC50 ([16]; UACC-62, 48 h): 57.4 µM
TGI ([16]; UACC-62, 48 h): 30.1 µM
growth inhibition (GI) [17]: Dose-dependent effect
TGI ([17]; NCI-H522, 48 h): 32.5 µM
growth inhibition (GI) [18]: Dose-dependent effect
GI50 ([18]; MDA-MB-435, 48 h): 4.18 µM
LC50 ([18]; MDA-MB-435, 48 h): 43.9 µM
TGI ([18]; MDA-MB-435, 48 h): 16.2 µM
growth inhibition (GI) [19]: Dose-dependent effect
GI50 ([19]; SNB-19, 48 h): 17.1 µM
LC50 ([19]; SNB-19, 48 h): 59.7 µM
TGI ([19]; SNB-19, 48 h): 31.9 µM
growth inhibition (GI) [20]: Dose-dependent effect
GI50 ([20]; SK-MEL-2, 48 h): 17.1 µM
LC50 (50% lethal concentration) ([20]; SK-MEL-2, 48 h): 63.5 µM
TGI ([20]; SK-MEL-2, 48 h): 32.9 µM
growth inhibition (GI) [21]: Dose-dependent effect
GI50 ([21]; 786-0, 48 h): 11.7 µM
LC50 (concentration causing 50% net cell kill) ([21]; 786-0, 48 h): 54.7 µM
TGI ([21]; 786-0, 48 h): 25.3 µM
growth inhibition (GI) [22]: Dose-dependent effect
GI50 ([22]; TK-10, 48 h): 4.22 µM
LC50 ([22]; TK-10, 48 h): 46.8 µM
TGI ([22]; TK-10, 48 h): 19.1 µM
growth inhibition (GI) [23]: Dose-dependent effect
GI50 ([23]; MDA-MB-231, 48 h): 4.46 µM
LC50 ([23]; MDA-MB-231, 48 h): 43.9 µM
TGI ([23]; MDA-MB-231, 48 h): 16.2 µM
GI50 [24]: 1.89 µM
LC50 (concentration killing 50% of cells) [24]: 38.9 µM
TGI [24]: 7.34 µM
growth inhibition (GI) [25]: Dose-dependent effect
growth inhibition (GI) [26]: Dose-dependent effect
GI50 ([26]; A498, 48 h): 5.82 µM
TGI ([26]; A498, 48 h): 21.3 µM
CC50 ([26]; A498, 48 h, read-out: LC50 (the source's name)): 49.4 µM
growth inhibition (GI) [27]: Dose-dependent effect
GI50 ([27]; HL-60, 48 h): 1.13 µM
LC50 ([27]; HL-60, 48 h): 57.6 µM
TGI ([27]; HL-60, 48 h): 11.9 µM
growth inhibition (GI) [28]: Dose-dependent effect
GI50 ([28]; MDA-MB-468, 48 h): 1.33 µM
LC50 ([28]; MDA-MB-468, 48 h): 7.05 µM
TGI ([28]; MDA-MB-468, 48 h): 3.06 µM
growth inhibition (GI) [29]: Dose-dependent effect
GI50 ([29]; IGROV-1, 48 h): 0.56 µM
LC50 ([29]; IGROV-1, 48 h): 22.4 µM
TGI ([29]; IGROV-1, 48 h): 3.39 µM
